Screens deposited in PubChem BioAssay by Broad Institute.
This is a sample that favours compounds with a hit; in the whole collection about 2.1% have one here.
aSyn UTR inh: MLPCN primary screen, SNCA 5' untranslated region | inhibition, % (tested at 7.5 µM) | hit rate 0.82% among 300,000 | alpha-synuclein 5'UTR reporter, inhibitor activity; in the data active = inhibition above about 60%;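 also: H4 neuroglioblastoma cells stably carrying SNCA 5'UTR luciferase fusion; 0% = DMSO wells and 100% = positive control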
FN deposition inh: inhibitors of fibronectin matrix deposition, primary screen, AH1F cells, Alexa488-fibronectin fluorescence, plate reader; AH1F fibroblasts, overnight; AID 743247, 2014; hit rate 0.086% among 350,000; inhibition, % at 12.6 µM;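 active = mean inhibition across replicates of 30% or more, regardless of how many single replicates reach that level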;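 also: positive control wells lacked labelled fibronectin entirely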
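Assay system: AH1F fibroblast monolayer, labelled fibronectin deposition. Amount: 10000 cells per well. Also added: labelled fibronectin 24 nM. Compound: single-point pinned compound. Incubation: cell attachment 1 h, compound and FN exposure overnight. Detection: fluorescence after three HBSS washes, excitation 485 nm, emission 525 nm. Read-out: inhibition of fibronectin deposition signal.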
EWS-Fli block: EWS/Fli-driven NR0B1 reporter inhibitors, primary screen, A673 cells, NR0B1 luciferase, luminescence, MLPCN library; viability-normalised; inhibition, % at 12.6 µM; hit rate 0.67% among 350,000;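 active = mean inhibition of at least 50% after viability correction, with every replicate also passing that limit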;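 also: firefly luciferase signal divided by Alamar Blue viability fluorescence both relative to DMSO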
Shn3 3UTR inh: reduction of Shn3 3'UTR firefly luciferase signal, primary screen, Schnurri-3 inhibitor project, cell-based, Clone20 osteoblasts, set 2; hit rate 0.52% among 360,000; inhibition, % at 12.5 µM; Clone20 osteoblast Shn3 3'UTR firefly luciferase, 24 h;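 active = mean inhibition of at least 75% with every replicate also reaching 75%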;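 also: 0% = median of neutral control wells and 100% = pilot-screen positive control compound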
LMP1 NFkB inh: EBV LMP1-driven NF-kappaB luciferase reporter inhibitors, primary screen, cell-based, luminescence, single point; LMP1-induced NF-kappaB luciferase reporter cells; inhibition, % at 12.5 µM; hit rate 0.69% among 350,000; in the data active = inhibition above about 41%;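 also: 0% = neutral control wells and 100% = reference inhibitor control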
PAX8 inh HTS: inhibitors of PAX8-driven TPO luciferase reporter, primary screen, RMG-I cells, single concentration. SteadyGlo, 24 h. inhibition, % at 12.6 µM. hit rate 1.2% among 360,000;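 active = mean replicate inhibition at least 60% with every replicate also reaching 60%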;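 also: luciferase light reporting Pax8 driven TPO promoter activity; plate controls were median of neutral control wells for no effect and mitoxantrone controls for full effect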
* hit, by the source's call; ? = inconclusive; nt = not tested or not shown; ! = a repeat was not active.

SMILES	aSyn UTR inh	FN deposition inh	EWS-Fli block	Shn3 3UTR inh	LMP1 NFkB inh	PAX8 inh HTS
CC1(NC(=O)CC(c2ccccc2)(c2ccccc2)c2ccccc2)CCN(CCCc2ccccc2)C1=O (stereo unspecified)	nt	-2	5	39	2	66*
O=C(CN1C(=O)CCOc2ccccc21)Nc1ccc(Cl)c(S(=O)(=O)N2CCOCC2)c1	nt	2	0	-9	42*	5
O=C(O)c1cccc(-c2noc(-c3cccc(Cl)c3)n2)c1	nt	-31	45	78	80*	-28
CC(=NNc1nc2ccccc2s1)c1ncccn1	nt	4	-15	83	63*	56
COCC(=O)Nc1ccc2c(c1)OC[C@@H](C)N(CC1CC1)C[C@H](C)[C@@H](OC)CN(C)C2=O	nt	-3	-8	nt	nt	12
CCCOc1ccc(C(=O)NNC(=S)NC(C)=O)cc1	68*	5	nt	83	29	21
O=C(N[C@@H]1C=C[C@H](CC(=O)N2CCN(c3ccccc3)CC2)O[C@@H]1CO)c1ccncc1	nt	nt	4	nt	nt	-17
C#CCn1c(=O)c2c(ncn2C)n(C)c1=O	1	0	-1	9	44*	-5
COc1ccc(-c2csc(NC(=O)C3CCN(c4ncnc5sc(C)c(C)c45)CC3)n2)cc1OC	23	-1	34	96*	15	26
N#Cc1c2ccc([N+](=O)[O-])cc2[n+]([O-])n1-c1ccccc1	nt	nt	62*	31	50*	68*
C[C@@H]1CCCCO[C@@H](CN(C)Cc2ccccc2)[C@@H](C)CN([C@@H](C)CO)C(=O)c2cc(NS(=O)(=O)c3ccc(Cl)cc3)ccc2O1	nt	2	9	nt	nt	76*
Cc1ccccc1-c1ccc(C2[C@@H]3CN(C(=O)C4CCCC4)C[C@H]2N3)cc1 (stereo partly specified)	nt	-10	2	nt	nt	nt
Cc1noc(C)c1NC(=O)Nc1ccc2c(c1)C(=O)N([C@H](C)CO)C[C@@H](C)[C@H](CN(C)Cc1ccc(C(=O)O)cc1)OCCCC[C@@H](C)O2	nt	nt	-1	nt	nt	6
O=C(Cn1ncc(Cl)c(Cl)c1=O)NCC1CCCCC1	nt	10	?	75	86*	1
COc1cc(OC)c(OC)cc1/C=N/Nc1nc2ccccc2[nH]1	-2	-9	6	-3	10	17
COc1cccc(NC(=O)N[C@H]2CC[C@@H](CC(=O)N3CCCCC3)O[C@@H]2CO)c1	nt	nt	-2	nt	nt	0
O=C(Nc1cc(Sc2nc3ccccc3s2)cc([N+](=O)[O-])c1)c1ccccc1F	-4	15*	nt	20	-8	nt
COC(=O)C[C@@H]1CC[C@@H]2[C@@H](COc3ccc(NS(=O)(=O)c4ccccc4F)cc3C(=O)N2C)O1	nt	-29	5	nt	nt	-5
COc1ccccc1NC(=O)N1CCC(c2nc3cc(C)c(C)cc3[nH]2)CC1	74*	-1	nt	9	15	29
C=CC[C@H](CC(=O)N[C@H](CO)Cc1ccccc1)C(=O)N[C@H](COC(=O)[C@@H](CC=C)Cc1ccc(F)cc1)Cc1c[nH]c2ccccc12	nt	nt	nt	22	5	nt
Cc1noc(C)c1S(=O)(=O)Nc1ccc2c(c1)C(=O)N([C@H](C)CO)C[C@@H](C)[C@H](CN(C)Cc1ccc(Cl)c(Cl)c1)OCCCC[C@@H](C)O2	nt	nt	22	nt	nt	75*
Nn1c(-c2ccc(F)cc2)nc2ccccc2c1=O	6	-15	-16	-7	-2	-32
COc1cc2c(c(OC)c1OC)-c1ccc(OC)c(=O)cc1[C@@H](N(C)CC#CCO)CC2	87*	-6	54*	-6	5	77*
O=C1N(O)C2(C=CCCC2)/C(=N\O)C12CCCCC2 (stereo unspecified)	-8	3	nt	3	-1	-1
Cc1ccc(-c2ccc3c(c2)O[C@H](CN(C)C(=O)Nc2ccccc2)[C@H](C)CN([C@@H](C)CO)S3(=O)=O)cc1	nt	-10	9	nt	nt	30
SMILES	aSyn UTR inh	FN deposition inh	EWS-Fli block	Shn3 3UTR inh	LMP1 NFkB inh	PAX8 inh HTS
CCC(=O)N1[C@H](CO)[C@H]2c3ccccc3N(C(=O)c3cnccn3)C[C@H]21	nt	-10	-11	nt	nt	-4
CC(C)NC(=O)N(C)C[C@H]1Oc2ncc(-c3cncnc3)cc2C(=O)N([C@H](C)CO)C[C@@H]1C	nt	-5	-6	nt	nt	-13
COC(=O)[C@H]1[C@H](CO)[C@H]2Cn3c(ccc(-c4ccccc4F)c3=O)[C@H]2N1Cc1ccncc1	nt	nt	-2	nt	nt	-9
Cc1noc(C)c1S(=O)(=O)Nc1ccc2c(c1)C(=O)N([C@H](C)CO)C[C@@H](C)[C@@H](CN(C)C(=O)CCCN(C)C)OCCCC[C@H](C)O2	nt	nt	-10	nt	nt	5
C[C@@H]1CCCCO[C@H](CN(C)C(=O)CCCN(C)C)[C@@H](C)CN([C@@H](C)CO)C(=O)c2cc(NC(=O)NC3CCCCC3)ccc2O1	nt	nt	-10	nt	nt	11
O=C(NCCN1CCOCC1)c1ccncc1	11	-1	nt	11	-10	10
COc1ccc(NC(=O)N(C)C[C@@H]2OCCCC[C@H](C)Oc3ccc(NS(=O)(=O)c4ccc(F)cc4)cc3C(=O)N([C@H](C)CO)C[C@H]2C)cc1	nt	nt	-9	nt	nt	-28
Cc1ccc(CNC(=O)c2ccc(N3CCC4(CC3)CC(c3ccccc3)=NO4)c([N+](=O)[O-])c2)cc1	15	10	3	57	78*	-2
COc1ccc(CN(C)C[C@H]2OCCCC[C@@H](C)Oc3ccc(NC(=O)Nc4cccc5ccccc45)cc3C(=O)N([C@@H](C)CO)C[C@@H]2C)cc1	nt	nt	80*	nt	nt	32
CO[C@@H]1CN(C)C(=O)c2cc(NS(=O)(=O)CC(F)(F)F)ccc2OC[C@H](C)N(C(=O)NC(C)C)C[C@H]1C	nt	4	-1	nt	nt	-6
COc1ccccc1S(=O)(=O)N1C[C@H](O)COC[C@H]2O[C@@H](CC(=O)O)CC[C@@H]21	nt	0	0	nt	nt	-4
O=C(Cc1ccccc1)N1CC[C@H]2[C@H](CO)Nc3ccc(Br)cc3[C@H]21	nt	-11	10	nt	nt	-4
C[C@@H]1CN([C@@H](C)CO)C(=O)c2cc(C#Cc3cccnc3)cnc2O[C@H]1CN(C)Cc1ccc(F)cc1	nt	nt	10	nt	nt	-12
O=C(O)C(O)c1ccccc1 (stereo unspecified)	1	0	1	6	83*!	-12
N#Cc1c(-c2ccc3c(c2)OCO3)cc[nH]c1=O	9	nt	nt	2	-1	nt
CC(C)NC(=O)Nc1ccc2c(c1)C(=O)N([C@H](C)CO)C[C@H](C)[C@@H](CN(C)Cc1ccc(Cl)c(Cl)c1)O2	nt	-5	6	nt	nt	5
CO[C@@H]1CN(C)C(=O)c2cc(NC(=O)c3ccc(Oc4ccccc4)cc3)ccc2OC[C@H](C)NC[C@H]1C	nt	9	69*	nt	nt	8
